High-throughput results (PubChem BioAssay)
CAL PDZ FP-1 – inhibitors of human CAL PDZ peptide binding; purified CAL PDZ, TMR-peptide fluorescence polarization, 1 h; AID 504414; 330,000 tested, 0.02% active; inhibition, % at 20 µM; Q9HD26;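 active = highest replicate inhibition of at least 40%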
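Material: tagged CAL PDZ domain; buffer or medium: 25 mM sodium phosphate pH 7.4, 150 mM NaCl, TCEP, IgG, Thesit; compound dosing: single point, 20 µM; schedule: 1 h incubation at room temperature before polarization reading; measured by: FP readout, S and P plane fluorescence; read-out basis: percent inhibition from loss of millipolarization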
CAL PDZ FP-2 – CAL PDZ (human) peptide binding inhibition. AID 602252. inhibition, % at 24.9 µM. 300,000 tested, 0.92% active. purified CAL PDZ, TMR-peptide fluorescence polarization, 1 h. Q9HD26;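 active = mean inhibition of at least 30% with at least half of replicates also reaching 30%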
ARNT-TACC3 inh – disrupts binding between human ARNT and TACC3; inhibition, % at 9.99 µM; AlphaScreen His-ARNT PAS-B/GST-TACC3 binding, luminescence; TACC3 fragment carries E629A point mutation; AID 623870; 390,000 tested, 0.66% active; Q9Y6A5;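 active = mean inhibition of replicates at least 50% and at least half of replicates each reaching 50%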
ARNT Alpha ctr-1 – AlphaScreen artifact in ARNT/TACC3 counter-screen. His-ARNT PASB-GST AlphaScreen artifact counter-screen, luminescence. shares compounds with ARNT-TACC3 inh. AC50, µM (series often up to 68 µM). AID 651705. 1,200 tested, 50% active;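 active = every separate test run was called active for a drop in luminescence, with AC50 within twice the top valid dose, actives reach about 71 µM in these data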
ARNT Alpha ctr-2 – produces AlphaScreen artifacts in ARNT-TACC3 counter-screen; AC50, µM; shares compounds with ARNT-TACC3 inh; 45 tested, 70% active; Dual-tagged His-ARNT PASB-GST AlphaScreen artifact counter-screen;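 active = luminescence drop, with half-maximal potency fitted within twice the sample's top valid dose, cut at about 70 µM in these data; inactive = the rest, including signal moving the wrong way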
A number is an active result; - = inactive; . = no result shown; + = active, no number. The list is not random: actives were taken first. Their share in the collection is about 1.2%.

SMILES	CAL PDZ FP-1	CAL PDZ FP-2	ARNT-TACC3 inh	ARNT Alpha ctr-1	others
O=C(COC(=O)c1ccc(O)cc1O)Nc1nnc(-c2ccccc2)o1	-	-	60.4	47µM
CCn1c(=O)cc(SCC(=O)NCCCN2CCN(c3ccc(F)cc3)CC2)c2ccccc21	-	.	-	.
CC(C)CC1c2[nH]c3ccccc3c2CCN1C(=O)CCC(=O)N(C)C (stereo not given)	-	-	-	.
O=C(Nc1ccc2ccccc2n1)c1cc(-c2ccccc2)on1	.	.	.	-
CCOc1ccc(-c2cnc(N)n2C)cc1	-	-	53.8	-
C[C@@H]1CN([C@@H](C)CO)C(=O)c2cccc(NS(=O)(=O)c3cccs3)c2O[C@H]1CN(C)C(=O)Nc1ccc2c(c1)OCO2	.	.	-	.
O=S(=O)(NC1CCN(Cc2ccc(OCCO)cc2)CC1)c1cccc2cccnc12	.	.	112.9	24.8µM
CCC(C)c1c(N)n(S(=O)(=O)c2ccc(C)cc2)oc1=O (stereo not given)	-	-	61.1	34.8µM
O=C(O)CSc1cc(NS(=O)(=O)c2cccc([N+](=O)[O-])c2)c2ccccc2c1O	-	-	61	-
C[C@@H]1CN([C@H](C)CO)C(=O)Cc2cc(NC(=O)C3CC3)ccc2O[C@@H]1CN(C)S(=O)(=O)c1ccccc1	.	.	-	.
Oc1cccc(CN2CCOCC2)c1O	-	-	15	-
COc1ccc(S(=O)(=O)NCC(=O)N(CC(=O)NCc2ccccc2)Cc2ccco2)cc1	-	-	-	.
CCN(CC)S(=O)(=O)c1cccc(C(=O)N/N=C/c2ccc(O)c(O)c2O)c1	-	-	58.8	19.4µM
COc1cc2c(cc1OC)CN(C(=S)Nc1ccccc1)CC2	-	-	-	.
C(=N\Nc1nn[nH]n1)/c1ccccc1	-	-	-	.
COc1ccc(NC(=O)[C@@H]2CCCN2C(=O)c2cccs2)cc1S(=O)(=O)N1CCCCC1	-	-	-	.
O=C(C[C@H]1C[C@H]2c3cc(NC(=O)NC4CCCCC4)ccc3O[C@H]2[C@H](CO)O1)NCc1ccccc1	.	.	+	-
Cn1c(-c2ccc(Cl)cc2)cnc1N	-	-	57.6	57.8µM
COc1ccccc1OCCNC(=O)c1ccc(C(C)(C)C)cc1	-	-	-	.
O=C(CSc1ccc2nnc(-c3cccnc3)n2n1)NCC1CCCO1 (stereo not given)	-	.	-	.
Cc1noc(C)c1NC(=O)Nc1ccc2c(c1)C(=O)N([C@H](C)CO)C[C@@H](C)[C@@H](CN(C)Cc1ccncc1)OCCCC[C@@H](C)O2	.	.	-	.
O=C(CSc1ccc2nnc(-c3ccccc3)n2n1)NCc1ccco1	-	-	-	.
C[C@H]1CN([C@@H](C)CO)C(=O)Cc2cc(NS(=O)(=O)c3ccc(F)cc3)ccc2O[C@@H]1CN(C)C(=O)Nc1ccc(C(F)(F)F)cc1	.	.	-	.
O=C(C[C@@H]1CC[C@@H](NC(=O)C2CC2)[C@H](CO)O1)Nc1nccs1	.	.	-	.
CCN(CC)c1ccc(/C=N/NC(=O)c2ccc3nc[nH]c3c2)c(O)c1	-	-	54.8	40.5µM
SMILES	CAL PDZ FP-1	CAL PDZ FP-2	ARNT-TACC3 inh	ARNT Alpha ctr-1	others
Cc1ccc(S(=O)(=O)N2CCN(C(=O)COC(=O)/C=C/c3ccc([N+](=O)[O-])cc3)CC2)c(C)c1	-	-	-	.
CCC(=O)N(C)C[C@@H]1[C@H](c2ccc(-c3cccnc3)cc2)[C@H](CO)N1C(C)=O	.	.	-	.
Cc1ccc(S(=O)(=O)NCC[C@@H]2CC[C@@H](NC(=O)CC3CC3)[C@@H](CO)O2)cc1	.	.	-	.
O=S(=O)(NC1CCN(Cc2ccc(OCCO)cc2)CC1)c1cc(Cl)ccc1Cl	.	.	-	.
O=C(NC1Cc2ccccc2C1)c1cc(-c2ccccc2)on1	.	.	.	-
CCCN1C[C@H](C)[C@H](OC)CN(C)C(=O)c2cc(NC(=O)c3ccccc3)ccc2OC[C@H]1C	.	.	-	.
CCC(=O)N(C)C[C@H]1Oc2cc(-c3ccccc3)ccc2S(=O)(=O)N([C@@H](C)CO)C[C@@H]1C	.	.	-	.
CN1CCN(C(=O)c2cccc(-c3cc(O)c4ncccc4c3)c2)CC1	-	-	74.6	17µM
N#C/C(=C\c1c(N2CCN(c3ccccc3)CC2)nc2ccccn2c1=O)S(=O)(=O)c1ccccc1	-	-	-	.
Cc1ccc(-n2c(-c3ccc(Br)cc3)c[n+]3c2CCc2ccc4cccnc4c2-3)cc1	-	-	58.8	-
Cc1n[nH]c(=O)nc1NCc1ccco1	-	-	-	.
CNC(=S)N/N=C/c1ccc(-c2ccc(C(=O)O)cc2)o1	-	-	-	.
C[C@@H]1CN([C@H](C)CO)C(=O)c2cc(NC(=O)Cn3cnnn3)ccc2O[C@@H]1CN(C)S(C)(=O)=O	.	.	-	.
Cc1noc(C)c1COc1ccc(C(=O)NCCc2ccc(F)cc2)cc1	-	.	-	.
CC(=O)c1cccc(NC(=O)Cn2cnc(S(=O)(=O)N3CCCCC3)c2)c1	-	-	-	.
Cc1[nH][nH]c(=O)c1C(c1ccc(-c2ccc(C(=O)O)cc2)o1)c1c(C)[nH][nH]c1=O	.	-	72	-
CCOc1ccc(S(=O)(=O)N2CCN(Cc3ccccc3)CC2)cc1	-	.	-	.
COc1ccccc1C(=O)N1C[C@@H]2[C@H](c3ccccc31)[C@H](CO)N2C(=O)Cc1ccccc1	.	.	-	.
CC(=O)Nc1nnc(-c2ccco2)o1	-	-	-	.
Cc1ccc(S(=O)(=O)N(C)C[C@H]2Oc3c(NC(=O)Nc4ccc5c(c4)OCO5)cccc3C(=O)N([C@@H](C)CO)C[C@@H]2C)cc1	.	.	-	.
CCn1nc(C(=O)NNC(=O)c2ccccc2)c2ccccc2c1=O	-	.	-	.
O=C(NCC[C@H]1CC[C@H](NC(=O)c2cnccn2)[C@@H](CO)O1)Nc1ccc(F)cc1	.	.	-	.
CN(C)C=C1C(=O)c2ccccc2C1=O	-	.	-	.
Cc1ccc(S(=O)(=O)/N=C2\C=C(Nc3ccc(O)cc3)C(=O)c3ccccc32)cc1	-	.	54	5.2µM
CCNC(=O)C[C@H]1CC[C@H](NC(=O)C2CC2)[C@@H](CO)O1	.	.	-	.
COC(=O)Cc1cc(=O)n(-c2nc3ccccc3[nH]2)[nH]1	-	.	61.9	60.2µM	ARNT Alpha ctr-2=37.8
O=C(Nc1cc(Cl)cc(Cl)c1)c1cccnc1	-	-	-	.
Cc1ccnc2c(N3C(=O)C4C5c6ccccc6C(c6ccccc65)C4C3=O)cccc12 (stereo not given)	-	-	-	.
O=C(CSc1ccc2nnc(-c3ccccn3)n2n1)NCC1CCCO1 (stereo not given)	-	.	56.2	-
COc1ccc(NC(=O)N2c3ccc(OC)cc3C(C)=CC2(C)C)cc1	-	-	-	.
